TAAR1 antagonist – human TAAR1 antagonism. Q96RJ0. CHO RD-HGA16 TAAR1, Fluo-8 calcium fluorescence, antagonist. inhibition, % at 3 µM. 360,000 tested, 1.5% active. AID 624466;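 active = inhibition above a per-plate cutoff, the mean inhibition of test compounds on that plate plus 3 SD, cut at about 49% in these data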
Target sequence (Q96RJ0 whole entry, looked up): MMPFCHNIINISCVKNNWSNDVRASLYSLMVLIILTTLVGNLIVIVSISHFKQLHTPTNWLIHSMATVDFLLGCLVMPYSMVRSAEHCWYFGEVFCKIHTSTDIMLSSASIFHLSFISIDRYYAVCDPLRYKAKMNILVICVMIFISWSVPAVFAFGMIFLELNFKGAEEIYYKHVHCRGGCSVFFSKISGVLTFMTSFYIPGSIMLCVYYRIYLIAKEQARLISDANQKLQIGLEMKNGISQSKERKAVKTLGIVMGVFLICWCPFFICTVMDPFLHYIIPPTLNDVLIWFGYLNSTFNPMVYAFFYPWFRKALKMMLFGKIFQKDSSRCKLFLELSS
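Test system: RD-HGA16 CHO cells with stable hTAAR1 and Gα16 / Probe or stimulus: EC80 β-phenethylamine stimulus / Times: seeding 17-24 h prior, 75-min 37 °C, 30-min RT dye loading / Detection: Fluo-8 calcium-sensitive fluorescence / Read-out basis: % inhibition scaled between DMSO and EC80 PEA controls / Repeats: singlicate, one well per test compound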
CHRM4 agonist – CHRM4 agonism in calcium assay | CHO-K1 hM4/Gqi5, Fluo-8 calcium fluorescence; vehicle 0%, full acetylcholine response 100% | P08173 | AID 624127 | 360,000 tested, 0.14% active | activation, % at 3 µM;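 active = activation above the run mean over all test wells plus 3 SD, cut at about 32% in these data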;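 also: peak over basal fluorescence ratio per well then scaled between controls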
M4 antag – antagonists of human muscarinic M4 receptor (CHRM4) | 360,000 tested, 0.73% active | AID 624125 | CHO-hM4 cells, ACh EC80, Fluo-8 calcium fluorescence | inhibition, % at 3 µM | P08173;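 active = inhibition above its plate's cutoff, the mean inhibition of sample wells plus 3 SD, cut at about 27% in these data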
TAAR1 ag – agonists of human TAAR1 | 360,000 tested, 0.99% active | activation, % at 3 µM | Q96RJ0 | CHO RD-HGA16 TAAR1, Fluo-8 calcium fluorescence; vehicle wells 0%, saturating PEA agonist 100%;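 active = activation above the mean activation of all test compounds in the run plus 3 SD, cut at about 38% in these data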
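test system = CHO RD-HGA16 cells carrying human TAAR1 plus Gα16 | schedule = 17-24 h seeding, 75 min 37 °C dye, 30 min RT | compound dosing = 3 µM single concentration | control set = DMSO and PEA EC100 | replicates = n 1 | signal = Fluo-8 fluorescence, 5 s baseline then 140 s kinetic read | measure = percent activation vs PEA EC100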
M4 PAM – positive allosteric modulators of human muscarinic M4 receptor. CHO-K1 hM4/Gqi5, Fluo-8 calcium fluorescence, ACh EC20; 0% = ACh EC20, 100% = maximal ACh. 360,000 tested, 0.4% active. P08173. activation, % at 3 µM;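 active = activation above its plate's cutoff, the mean activation of sample wells plus 3 SD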
A number is an active result. Shown are actives, neighbours in structure and some others; about 3% of the full set was active somewhere.

`C[C@@H]1CN([C@H](C)CO)C(=O)CCCn2cc(nn2)CO[C@H]1CN(C)C(=O)Nc1ccc2c(c1)OCO2` gave TAAR1 antagonist inactive, CHRM4 agonist inactive, M4 antag inactive, TAAR1 ag inactive and M4 PAM inactive.
O=C(NCc1cccc(F)c1)c1cccc2c1C(=O)c1ccc(N3CCCC3)cc1S2(=O)=O was read as CHRM4 agonist 80, M4 antag inactive and M4 PAM inactive.
O=C(/C=C/c1ccco1)Nc1cccc(NC(=O)/C=C/c2ccco2)n1 was read as TAAR1 antagonist 53.9, CHRM4 agonist inactive, M4 antag inactive, TAAR1 ag inactive and M4 PAM inactive.
`COc1ccc(OCCNC(=O)C2(C)CCN2Cc2ccc3ccccc3c2)cc1` (configuration not stated) gave TAAR1 antagonist inactive, CHRM4 agonist inactive, M4 antag 29, TAAR1 ag inactive and M4 PAM inactive.
`CN(C)S(=O)(=O)c1ccc(Cl)c(NC(=O)COC(=O)c2cc(-c3ccccc3)nc3ccccc23)c1` gave TAAR1 antagonist 52, CHRM4 agonist inactive, M4 antag inactive, TAAR1 ag inactive and M4 PAM inactive.
`COC(=O)N1Cc2ccnnc2CC1c1ccccc1-c1ccc(F)cc1` (configuration not stated) gave TAAR1 antagonist inactive and TAAR1 ag inactive.
NCCc1ccn[nH]1 was read as TAAR1 antagonist inactive, CHRM4 agonist inactive, M4 antag inactive, TAAR1 ag 39.8 and M4 PAM inactive.
Cn1nc(CC(=O)Nc2ccc3c(c2)OCCO3)c2ccccc2c1=O was read as TAAR1 antagonist inactive, CHRM4 agonist inactive, M4 antag inactive, TAAR1 ag inactive and M4 PAM inactive.
COc1ccc(N2CCN(Cc3nc(N)nc(Nc4ccccc4OC)n3)CC2)cc1 was read as TAAR1 antagonist inactive, CHRM4 agonist inactive, M4 antag 26.7, TAAR1 ag inactive and M4 PAM inactive.
For COC(=O)C1=C(C)N(C)C(=NCc2ccc(OC)cc2)NC1c1ccc(C(F)(F)F)cc1 (configuration not stated) the results were TAAR1 antagonist inactive and TAAR1 ag inactive.
For COc1ccc(C(=O)C(=O)N2CCN(S(=O)(=O)c3cccc4c(N(C)C)cccc34)CC2)cc1OC the results were TAAR1 antagonist inactive and TAAR1 ag inactive.
Screening CC(C)c1ccc(C2NC(=S)NC3=C2C(=O)CCC3)cc1 (configuration not stated) returned TAAR1 antagonist inactive, CHRM4 agonist inactive, M4 antag 26.8, TAAR1 ag inactive and M4 PAM inactive.
Screening Cc1c(CNC(=O)C2CCC(=O)N(CCc3ccccc3)C2)cnn1C (configuration not stated) returned TAAR1 antagonist inactive, CHRM4 agonist inactive, M4 antag inactive, TAAR1 ag inactive and M4 PAM 20.5.
For COc1ccc(NC(=O)Nc2cccc3c2O[C@H](CN(C)C(=O)Nc2ccc(OC)cc2)[C@@H](C)CN([C@H](C)CO)C3=O)cc1 the results were TAAR1 antagonist 55.7, CHRM4 agonist inactive, M4 antag inactive, TAAR1 ag inactive and M4 PAM inactive.
`Cc1ccc(-c2nn(-c3ccccc3)cc2CO)cc1` gave TAAR1 antagonist inactive, CHRM4 agonist inactive, M4 antag inactive, TAAR1 ag inactive and M4 PAM inactive.
Screening O=C(NS(=O)(=O)c1cccc(F)c1)[C@H]1O[C@@H](n2ccc(=O)[nH]c2=O)[C@H](O)[C@@H]1O returned TAAR1 antagonist inactive and TAAR1 ag inactive.
For CCC1CCCCN1S(=O)(=O)c1ccc(S(=O)(=O)N(Cc2ccccn2)CC2CCCO2)cc1 (configuration not stated) the results were TAAR1 antagonist inactive, CHRM4 agonist inactive, M4 antag inactive, TAAR1 ag inactive and M4 PAM inactive.
`O=C(c1ccco1)N1CCC2CC1c1c(Cl)cccc12` (configuration not stated) gave TAAR1 antagonist inactive, CHRM4 agonist inactive, M4 antag inactive, TAAR1 ag inactive and M4 PAM inactive.
For CC(C)(C)NC(=O)C(c1ccc(C#N)cc1)n1c(=O)c(-c2ccco2)nc2ccccc21 (configuration not stated) the results were TAAR1 antagonist inactive, CHRM4 agonist inactive, M4 antag inactive, TAAR1 ag inactive and M4 PAM inactive.
`c1ccc(OCCNc2ccn3nc(-c4ccc(OCCN5CCOCC5)cc4)cc3n2)cc1` gave TAAR1 antagonist 61, CHRM4 agonist inactive, M4 antag inactive, TAAR1 ag inactive and M4 PAM inactive.
COC(=O)[C@]12C[C@H](CC(=O)N3CCC(c4ccccc4)CC3)C(=O)N(CCC3=CCCCC3)C1=C[C@H](C(C)(C)C)O[C@@H]2C was read as TAAR1 antagonist inactive and TAAR1 ag inactive.
For Cc1cccc(N2CCN(C(=O)c3ccc4c(c3)OCCO4)CC2C)c1 (configuration not stated) the results were TAAR1 antagonist inactive, CHRM4 agonist inactive, M4 antag inactive, TAAR1 ag inactive and M4 PAM inactive.
NC(Cc1ccc(C(F)(F)F)cc1)c1csc(Nc2cc(NCc3ccco3)ncn2)n1 (configuration not stated) was read as TAAR1 antagonist inactive, CHRM4 agonist inactive, M4 antag inactive, TAAR1 ag 38 and M4 PAM inactive.
`N#CC1=C(N)NC(SCc2ccc(F)cc2)=C(C#N)C12CCCCC2` gave TAAR1 antagonist 53.6, CHRM4 agonist inactive, M4 antag inactive, TAAR1 ag inactive and M4 PAM inactive.
Screening CCCCOc1ccc(Br)cc1CSC(=N)N returned TAAR1 antagonist 73, CHRM4 agonist inactive, M4 antag 26, TAAR1 ag 103 and M4 PAM inactive.
COC(=O)N/N=C(\C)c1ccc(-n2ccnc2)cc1 was read as TAAR1 antagonist inactive, CHRM4 agonist inactive, M4 antag inactive, TAAR1 ag inactive and M4 PAM inactive.
For CCCOC(=O)c1ccc(Oc2coc3c(CN(CC)CC)c(O)ccc3c2=O)cc1 the results were TAAR1 antagonist inactive, CHRM4 agonist inactive, M4 antag 93.3, TAAR1 ag inactive and M4 PAM inactive.
For c1ccc(CNc2nc(NCc3ccccc3)c3ccccc3n2)cc1 the results were CHRM4 agonist 45, M4 antag 49 and M4 PAM inactive.
Screening CC(=O)Nc1ccc(NC(=O)C2CCCCN2S(=O)(=O)c2ccc(C(C)(C)C)cc2)cc1 (configuration not stated) returned TAAR1 antagonist 55, CHRM4 agonist inactive, M4 antag inactive, TAAR1 ag inactive and M4 PAM inactive.
Screening COc1ccc(S(=O)(=O)N(C)[C@H]2C[C@H]3c4cc(-c5ccccc5)ccc4CCN3C(=O)[C@H]2[C@H](C)O)cc1 returned TAAR1 antagonist 56.0, CHRM4 agonist inactive, M4 antag inactive, TAAR1 ag inactive and M4 PAM inactive.
Screening CC(C)(C)c1cc(NC(=O)Nc2ccccc2)no1 returned TAAR1 antagonist inactive, CHRM4 agonist inactive, M4 antag inactive, TAAR1 ag inactive and M4 PAM inactive.
O=C(NCC1CCN(C(=O)C(=O)c2cc3ccccc3o2)CC1)c1ccc2c(c1)OCCCO2 was read as TAAR1 antagonist inactive and TAAR1 ag inactive.
